One block for each molecule: values may come before it. Calls of active or inactive are those of the source. The rule behind the calls is not given here.
Columns and labels:
MCF7 [1] = assay: Antiproliferative activity against ER-positive human MCF7 cells assessed as cell viability at 0.1 mM after 72 hrs by MTT assay; type: functional; conditions: MCF7, 72 h, read-out: Activity
Summary of the method: (§1)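 MCF-7 (ER-positive) cells in DMEM with 2 mM L-glutamine, penicillin/streptomycin and 10% charcoal-treated FCS, seeded at 2500-5000 cells/well. Drugs added 24 h later in serial dilutions from 10 mM DMSO stocks, then exposed 72 h. MTT (500 µg/mL) for 3 h at 37 °C, formazan dissolved in DMSO, A570 read minus A650. Sextuplicates, three experiments.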

[2] = Retardation factor of the compound using c-hexane/AcOEt at ratio of 6:4 as solvent system; type: physicochemical
[3] = Retardation factor of the compound using Et2O/c-hexane at ratio of 8:2 as solvent system; type: physicochemical
MCF7 [4] = assay: Cell cycle arrest in human MCF7 cells assessed as accumulation at G0/G1 phase at 100 uM after 48 hrs by flow cytometry (reference value: 87%); type: functional
Summary of the method: (§2)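 MCF-7 cells at 1.3 x 10^5 cells/mL exposed to 100 µM for 48 or 72 h, with DMSO control. Cells fixed in PBS/ethanol (30/70), then 10^4 cells incubated 30 min in PBS/0.2% Triton X-100/1 mM EDTA with propidium iodide (50 µg/mL) and RNase (0.5 mg/mL). Flow cytometry gave % cells per phase, with sub-G1 counted as apoptotic. Mean of two independent experiments.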

MDA-MB-231 [5] = assay: Growth inhibition of ER-negative human MDA-MB-231 cells after 72 hrs by MTT assay; type: functional; conditions: MDA-MB-231, 72 h
Summary of the method: (§3)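 ER-negative MDA-MB-231 cells and tamoxifen- or Faslodex-resistant MCF-7 cells, grown in DMEM with 10% charcoal-treated FCS and seeded at 2500-5000 cells/well. Drug serial dilutions added after 24 h from 10 mM DMSO stocks. After 72 h, MTT at 500 µg/mL for 3 h at 37 °C, then A570 read minus A650.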

MCF7 [6] = assay: Cell cycle arrest in human MCF7 cells assessed as accumulation at subG1 phase at 100 uM after 48 hrs by flow cytometry (reference value: 5%); type: functional; summary of the method: as §2
MCF7 [7] = assay: Cell cycle arrest in human MCF7 cells assessed as accumulation at S phase at 100 uM after 72 hrs by flow cytometry (reference value: 20.5%); type: functional; summary of the method: as §2
Ishikawa = assay: Antiproliferative activity against human Ishikawa cells assessed as inhibition of cell proliferation; type: functional, cell-based
MCF7 [8] = assay: Cell cycle arrest in human MCF7 cells assessed as accumulation at G0/G1 phase at 100 uM after 72 hrs by flow cytometry (reference value: 60.5%); type: functional; summary of the method: as §2
Caco-2 = assay: Antiproliferative activity against human Caco2 cells assessed as inhibition of cell proliferation; type: functional, cell-based
IGROV-1 = assay: Antiproliferative activity against human IGROV1 cells assessed as inhibition of cell proliferation; type: functional, cell-based
MCF7 [9] = assay: Cell cycle arrest in human MCF7 cells assessed as accumulation at G2/M phase at 100 uM after 72 hrs by flow cytometry (reference value: 19%); type: functional; summary of the method: as §2
RPMI-8226 = assay: Growth inhibition of human RPMI8226 cells after 72 hrs by MTS assay; type: functional; conditions: RPMI-8226, 72 h
Summary of the method: (§4)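 Myeloma RPMI 8226 and LP-1 cells and prostate PC-3 cells, grown in RPMI 1640 with 2 mM L-glutamine and 10% heat-inactivated FBS, seeded at 2500-5000 cells/well. Drug dilutions added after 24 h. After 72 h, MTS reagent added and A492 read 2 or 3 h later. Run in triplicate, with each experiment done at least twice. GI50 taken relative to vehicle-treated cells.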

MCF7 [10] = assay: Antiproliferative activity against human MCF7 cells assessed as inhibition of cell proliferation; type: functional, cell-based
MCF7 [11] = assay: Cell cycle arrest in human MCF7 cells assessed as accumulation at G2/M phase at 100 uM after 48 hrs by flow cytometry (reference value: 7%); type: functional; summary of the method: as §2
MCF7 [12] = assay: Cell cycle arrest in human MCF7 cells assessed as accumulation at subG1 phase at 100 uM after 72 hrs by flow cytometry (reference value: 9.5%); type: functional; summary of the method: as §2
LP-1 = assay: Growth inhibition of human LP-1 cells after 72 hrs by MTS assay; type: functional; conditions: LP-1, 72 h; summary of the method: as §4
MCF7 [13] = assay: Cell cycle arrest in human MCF7 cells assessed as accumulation at S phase at 100 uM after 48 hrs by flow cytometry (reference value: 6%); type: functional; summary of the method: as §2
MCF7 [14] = assay: Growth inhibition of ER-positive human MCF7 cells after 72 hrs by MTT assay; type: functional; conditions: MCF7, 72 h; summary of the method: as §1
MDA-MB-231 [15] = assay: Antiproliferative activity against human MDA-MB-231 cells assessed as inhibition of cell proliferation; type: functional, cell-based
PC-3 = assay: Growth inhibition of human PC3 cells after 72 hrs by MTS assay; type: functional; conditions: PC-3, 72 h; summary of the method: as §4
[16] = Retardation factor of the compound using CH2Cl2/MeOH at ratio of 95:5 as solvent system; type: physicochemical
[17] = Retardation factor of the compound using c-hexane/AcOEt at ratio of 8:2 as solvent system; type: physicochemical
[18] = Retardation factor of the compound using CH2Cl2/AcOEt at ratio of 95:5 as solvent system; type: physicochemical
MCF7 [19] = assay: Growth inhibition of tamoxifen-resistant human MCF7 cells after 72 hrs by MTT assay; type: functional; conditions: MCF7, 72 h; summary of the method: as §3
[20] = molecular target: Heat shock protein HSP 90-beta (Homo sapiens) (UniProt P08238); assay: Inhibition of HSP90 in human MCF7 cells assessed as induction of Her2 degradation at 100 uM after 24 hrs by western blot analysis; type: cell-based
Heat shock protein HSP 90-beta (Homo sapiens), sequence (P08238 whole entry): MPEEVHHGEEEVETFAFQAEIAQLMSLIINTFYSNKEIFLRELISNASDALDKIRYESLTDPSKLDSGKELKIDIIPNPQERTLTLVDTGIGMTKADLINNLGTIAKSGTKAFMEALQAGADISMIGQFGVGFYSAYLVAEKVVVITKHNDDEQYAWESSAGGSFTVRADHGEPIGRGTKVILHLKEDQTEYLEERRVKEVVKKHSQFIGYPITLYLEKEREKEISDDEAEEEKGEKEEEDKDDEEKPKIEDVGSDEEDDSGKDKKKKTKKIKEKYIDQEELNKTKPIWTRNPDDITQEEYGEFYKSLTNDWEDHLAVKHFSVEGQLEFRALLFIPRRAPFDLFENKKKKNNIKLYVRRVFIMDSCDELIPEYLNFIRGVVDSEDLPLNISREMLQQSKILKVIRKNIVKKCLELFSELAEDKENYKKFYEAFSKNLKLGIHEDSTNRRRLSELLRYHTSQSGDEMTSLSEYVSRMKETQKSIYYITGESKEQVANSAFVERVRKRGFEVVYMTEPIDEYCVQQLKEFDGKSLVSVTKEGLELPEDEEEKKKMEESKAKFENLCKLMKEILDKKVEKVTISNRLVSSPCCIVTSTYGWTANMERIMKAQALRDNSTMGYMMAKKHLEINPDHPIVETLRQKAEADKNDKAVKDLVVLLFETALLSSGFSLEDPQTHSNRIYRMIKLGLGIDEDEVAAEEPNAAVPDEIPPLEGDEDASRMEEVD

[21] = molecular target: Heat shock protein HSP 90-beta (Homo sapiens) (UniProt P08238); assay: Inhibition of HSP90 in human MCF7 cells assessed as induction of Raf degradation at 100 uM after 24 hrs by western blot analysis; type: cell-based
[22] = molecular target: Heat shock protein HSP 90-beta (Homo sapiens) (UniProt P08238); assay: Inhibition of HSP90 in human MCF7 cells assessed as ER-alpha degradation at 100 uM after 24 hrs by western blot analysis in presence of proteasome inhibitor MG132; type: cell-based
Summary of the method: (§5)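 MCF-7 cells grown to 50% confluence, exposed to 100 µM for 24 h with or without MG132 (5 µM). Lysed in Tris-HCl pH 7.5/NaCl/EGTA/Triton X-100 buffer with phosphatase and protease inhibitors. 20 µg protein run on SDS-PAGE. ERα probed with D12 monoclonal antibody (1 µg/mL, overnight 4 °C), detected by biotin/avidin-peroxidase. Nonspecific band used as loading control; DMSO as vehicle.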

[23] = molecular target: Heat shock protein HSP 90-beta (Homo sapiens) (UniProt P08238); assay: Inhibition of HSP90 in human MCF7 cells assessed as induction of Cdk4 degradation at 100 uM after 24 hrs by western blot analysis; type: cell-based
[24] = molecular target: Heat shock protein HSP 90-beta (Homo sapiens) (UniProt P08238); assay: Inhibition of HSP90 in human MCF7 cells assessed as ER-alpha degradation at 100 uM after 24 hrs by western blot analysis; type: cell-based; summary of the method: as §5
MCF7 [25] = assay: Ratio of novobiocin GI50 to compound GI50 for human MCF7 cells; type: functional
MCF7 [26] = assay: Growth inhibition of Faslodex-resistant human MCF7 cells after 72 hrs by MTT assay; type: functional; conditions: MCF7, 72 h; summary of the method: as §3
[27] = Retardation factor of the compound using CH2Cl2/AcOEt at ratio of 9:1 as solvent system; type: physicochemical
[28] = Retardation factor of the compound using CH2Cl2/MeOH at ratio of 9:1 as solvent system; type: physicochemical

Rf [2]: 0.39
Structure (SMILES): Cc1ccc(S(=O)(=O)Oc2c(NC(=O)c3ccc4c(c3)CCC(C)(C)O4)c(=O)oc3c(C)c(O)c(Br)cc23)cc1
viability at 100 µM (MCF7 [1]): 65%

Rf [17]: 0.19 | Rf [18]: 0.59
Structure (SMILES): COc1c(Br)cc2c(OC)c(NC(=O)c3ccc4c(c3)CCC(C)(C)O4)c(=O)oc2c1C
viability at 100 µM (MCF7 [1]): 90%

Rf [27]: 0.28 | GI50 (MCF7 [14]): 64 µM | ER-alpha degradation (active/inactive) [24]: Active
Structure (SMILES): Cc1c(O)ccc2c(OS(=O)(=O)c3ccc4cccnc4c3)c(NC(=O)c3ccc4c(c3)CCC(C)(C)O4)c(=O)oc12
viability at 100 µM (MCF7 [1]): 22%

Rf [28]: 0.22
Structure (SMILES): COc1c(C#CCN(C)C)cc2c(OS(=O)(=O)c3ccc(C)cc3)c(NC(=O)c3ccc4c(c3)CCC(C)(C)O4)c(=O)oc2c1C
viability at 100 µM (MCF7 [1]): 96%

Rf [2]: 0.14
Structure (SMILES): Cc1c(O)ccc2c(OS(C)(=O)=O)c(NC(=O)c3ccc4c(c3)CCC(C)(C)O4)c(=O)oc12
viability at 100 µM (MCF7 [1]): 61%

More lines, now with the values behind:

Structure (SMILES): CC(=O)OC[C@H]1O[C@@H](Oc2ccc3c(N)c(NC(=O)c4ccc5c(c4)CCC(C)(C)O5)c(=O)oc3c2C)[C@H](OC(C)=O)[C@@H](OC(C)=O)[C@@H]1OC(C)=O
viability at 100 µM (MCF7 [1]): 71% | Rf [3]: 0.17

Structure (SMILES): COc1ccc(C(=O)Nc2cc3cc(Br)ccc3n(C)c2=O)cc1
Activity (MCF7 [4]): 34.81% | GI50 (MDA-MB-231 [5]): 2 µM | Activity (MCF7 [6]): 29.5% | Activity (MCF7 [7]): 18.09% | IC50 (Ishikawa): 2 µM | viability at 100 µM (MCF7 [1]): 10% | Activity (MCF7 [8]): 40.43% | IC50 (Caco-2): 8 µM | IC50 (IGROV-1): 5 µM | Activity (MCF7 [9]): 41.5% | GI50 (RPMI-8226): 5 µM | IC50 (MCF7 [10]): 7 µM | Activity (MCF7 [11]): 48% | Activity (MCF7 [12]): 47% | GI50 (LP-1): 6.2 µM | Activity (MCF7 [13]): 17.14% | GI50 (MCF7 [14]): 7 µM | IC50 (MDA-MB-231 [15]): 2 µM | GI50 (PC-3): 10 µM

Structure (SMILES): Cc1c(O)ccc2c(NCCN3CCOCC3)c(NC(=O)c3ccc4c(c3)CCC(C)(C)O4)c(=O)oc12
viability at 100 µM (MCF7 [1]): 87% | Rf [16]: 0.2

Structure (SMILES): CC(=O)OC[C@H]1O[C@@H](Oc2ccc3c(OS(=O)(=O)c4ccc(C)cc4)c(NC(=O)c4ccc5c(c4)CCC(C)(C)O5)c(=O)oc3c2C)[C@H](OC(C)=O)[C@@H](OC(C)=O)[C@@H]1OC(C)=O
Activity (MCF7 [4]): 40% | GI50 (MCF7 [19]): 30 µM | GI50 (MDA-MB-231 [5]): 10 µM | Activity (MCF7 [6]): 13% | Activity (MCF7 [7]): 9.5% | viability at 100 µM (MCF7 [1]): 10% | Activity (MCF7 [8]): 30% | Rf [3]: 0.14 | inhibition [20]: inactive | Activity (MCF7 [9]): 60% | GI50 (RPMI-8226): 2.5 µM | Activity (MCF7 [11]): 55% | inhibition [21]: inactive | inhibition [22]: inactive | Activity (MCF7 [12]): 27% | inhibition [23]: inactive | GI50 (LP-1): 5 µM | Activity (MCF7 [13]): 5.5% | GI50 (MCF7 [14]): 6 µM | ER-alpha degradation (active/inactive) [24]: Active | Ratio (MCF7 [25]): 40 | GI50 (MCF7 [26]): 25 µM | GI50 (PC-3): 25 µM
